Rad51 HR inh = human RAD51 strand exchange inhibitors, primary screen, biochemical, fluorescence; DNA repair protein RAD51 homolog 1 (Homo sapiens), Q06609; hRad51 DNA strand exchange, fluorescence dequenching; inhibition, % at 10 µM; 200,000 tested, 0.085% active;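 active means inhibition above 40% at the single screening dose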;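 further: 0% = DMSO control wells and 100% = blanks with heterologous ssDNA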
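Test system: preformed human Rad51 ssDNA filaments. Compound dosing: single dose, 10 µM final compound. Incubation: filaments 15 min 37 °C, then compound 30 min. Technique: FRET fluorescence dequenching, excitation 485 nm, emission 520 nm. Read-out basis: percent inhibition from fluorescence, normalised to plate control and blank means. Benchmarks: plate controls and plate blanks.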
APP 5'UTR act = activators of APP 5'UTR luciferase reporter, primary screen, SH-SY5Y cells. 190,000 tested, 1% active. activation, % at 2 µM. SH-SY5Y APP 5'UTR luciferase reporter, luminescence; zero percent = DMSO vehicle wells;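 active means activation above a set limit, based on mean plus 3 SD of controls, cut at about 140% in these data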
NF-kB neuron act = activators of NF-kB expression in neurons, primary screen, cell-based, HTS; AID 1239, 2008; 190,000 tested, 1.6% active; human neuronal cells, NF-kB reporter expression; stronger effect = higher value; fold change at 12.5 µM; in the data active means fold change above about 3.3
FLuc inh counter = firefly luciferase enzyme inhibitors, primary screen, artefact control for luciferase-based inhibitor screens, biochemical, luminescence, ATPLite | 10 min | inhibition, % at 10 µM | 200,000 tested, 1.5% active;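 active means inhibition above about 50% when tested at 10 µM, limit read from the data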
Target sequence (P08659 whole entry, looked up): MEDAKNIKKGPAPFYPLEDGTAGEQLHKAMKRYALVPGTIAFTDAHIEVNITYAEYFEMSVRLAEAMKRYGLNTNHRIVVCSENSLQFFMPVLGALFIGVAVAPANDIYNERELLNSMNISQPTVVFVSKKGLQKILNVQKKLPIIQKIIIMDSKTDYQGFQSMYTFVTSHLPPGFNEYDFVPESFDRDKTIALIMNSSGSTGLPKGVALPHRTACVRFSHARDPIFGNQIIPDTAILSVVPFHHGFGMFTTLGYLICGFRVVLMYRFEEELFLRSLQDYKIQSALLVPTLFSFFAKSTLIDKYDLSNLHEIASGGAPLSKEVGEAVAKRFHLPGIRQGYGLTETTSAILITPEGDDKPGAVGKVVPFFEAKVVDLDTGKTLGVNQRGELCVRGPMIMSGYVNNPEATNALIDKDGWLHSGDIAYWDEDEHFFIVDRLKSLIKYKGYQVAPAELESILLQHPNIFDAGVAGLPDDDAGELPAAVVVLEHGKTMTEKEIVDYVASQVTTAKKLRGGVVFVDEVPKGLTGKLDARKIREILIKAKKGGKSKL
FLuc act counter = FLuc activators, initial screening, artefact control for FLuc-dependent activation tests, biochemical, ATPlite luminescence; Luciferin 4-monooxygenase (Photinus pyralis), P08659; ATPlite luciferase biochemical, 10 min; 0 = ATP-free wells, 1 = DMSO control; activation factor at 10 µM; 200,000 tested, under 10 active; AID 1027, 2008;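 active means luciferase activation factor, scaled between plate controls, of at least 2 with compound at 10 µM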
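Material: Luciferase/luciferin reagent mix; Doses: test compounds dosed from 2 mM stocks in 100% DMSO; Schedule: 10 min incubation after luciferase reagent addition, room temperature; Measured by: luminescence from luciferase reaction; Read-out: luminescence gain marking luciferase activators.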
STAT1 activator = STAT1 signaling activators, primary screen, cell-based, HTS, luciferase reporter; activation (% of control), % at 5.5 µM; 200,000 tested, 2.6% active; AID 932, 2007; NIH 3T3 STAT1-luciferase reporter, IFN-gamma, luminescence; 100% = IFN-gamma alone, no compound;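 active means activation above the screen-wide mean activation plus 3 SD, cut at about 130% in these data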;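 further: raw ratio to IFN-gamma control signal so 100% means no change and 0% no light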
STAT1 act conf = STAT1 signaling activators, confirmation, cell-based, HTS, luciferase reporter | shares compounds with STAT1 activator | NIH 3T3 STAT1-luciferase reporter, IFN-gamma potentiation, luminescence; 100% = IFN-gamma EC80 alone, no compound | activation (% of control), % at 5.7 µM | 1,200 tested, 97% active | AID 1262, 2008;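 active means activation above a set limit carried over from the earlier primary STAT1 screen, cut at about 140% in these data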;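 further: simple ratio to median IFN-gamma plus DMSO wells so 0% means no light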
NFkB act STAT1ct = NF-kB reporter activators, TNF-alpha stimulated, counter-screen for STAT1 activator project, cell-based, HEK293T, luciferase luminescence; 1,200 tested, 43% active; activation (% of control), % at 5.7 µM; AID 1306, 2008; 100% = TNF-alpha with vehicle only; shares compounds with STAT1 activator;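 active means activation above the mean of solvent-only control wells plus 3 SD, set per campaign, cut at about 130% in these data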;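 further: TNF-alpha given at a submaximal dose yielding about 80% of full reporter signal; values are well signal over median control so 100% means no change and 0% no light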
STAT3 act STAT1c = STAT3 reporter activation by STAT1 hits, confirmation, counter-screen for STAT1 activator project, U3A cells, luciferase, luminescence; AID 1316, 2008; shares compounds with STAT1 activator; activation (% of control), % at 5.7 µM; IL-6; cells lack STAT1; 100 = IL-6 alone, no compound effect; 1,200 tested, 46% active;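 active means activation above the solvent-only control well mean plus 3 SD, set per plate batch, cut at about 110% in these data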;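 further: 0% = no luminescence and 100% = median IL-6 plus DMSO wells; higher means more STAT3 reporter activation so hits are non-selective activators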
* hit, by the source's call; . = no result given. A selection: hits, their analogues and other compounds. The true share with any hit is near 3.9%.

SMILES	Rad51 HR inh	APP 5'UTR act	NF-kB neuron act	FLuc inh counter	FLuc act counter	STAT1 activator	STAT1 act conf	NFkB act STAT1ct	STAT3 act STAT1c
COc1ccc(Nc2nc(-c3ccc(OC)cc3)cs2)cc1	.	137*	.	13	0.9	151*	182*	142*	99
Fc1cccc2sc(Nc3nc4cc5c(cc4s3)OCO5)nc12	3	139*	3.5*	32	0.7	175*	213*	141*	125*
Cc1ccccc1Nc1nc(N)nc(CSc2ccc(F)cc2)n1	.	168*	6*	3	1	156*	195*	127	125*
Cc1c(-c2nc(N)nc(Nc3ccc(F)cc3)n2)oc2ccccc12	5	152*	3.3*	-4	1	156*	183*	142*	106
COc1ccc(CNC(=O)c2cc(-c3cccs3)on2)cc1	-1	2	1.3	-1	1	106	.	.	.
CCC(=O)Nc1cc(-c2cc3ccccc3oc2=O)ccc1OC	15	78	0.93	2	1	118	.	.	.
O=[N+]([O-])c1ccc2nc(-c3ccc(Cl)cc3)[nH]c2c1	-28	156*	1.1	27	0.7	155*	206*	133	102
COc1ccc(C(=O)CSc2nnc3ccccn23)cc1OC	7	11	1.3	-6	1.1	104	.	.	.
CCCC(=Nc1ccccc1OC)C1=C(O)CC(c2ccccc2)CC1=O (stereo not drawn)	.	-3	1.2	-1	1	88	.	.	.
O=C(Cc1cccs1)Nc1cccc(-c2nc3cc4ccccc4cc3[nH]2)c1	.	195*	4.8*	75*	0.2	197*	270*	158*	106
CC(=O)Nc1cccc(NC(=O)c2cc3ccccc3o2)c1	1	125	3.4*	64*	0.4	156*	178*	135*	109
CC1CC1C(=O)OCC(=O)Nc1ccccc1Oc1ccccc1 (stereo not drawn)	-5	0	0.97	-1	1	94	.	.	.
COc1ccc(-c2nc(C)c(C(C)=O)n2O)cc1	7	10	1.3	17	0.8	113	.	.	.
Cc1ccc(C(=O)c2sc3nsc(C)c3c2N)cc1	6	198*	6.3*	7	0.9	154*	239*	145*	114*
CCOc1ccc(NC(=O)c2ccc(-n3cccn3)nc2)cc1	2	4	1.2	-6	1.1	96	.	.	.
Cc1cc(C)n2nc(C(=O)NCc3ccccc3)cc2n1	-7	6	1.3	-6	1.1	98	.	.	.
C#CCNC(=O)C1=C[C@@H](c2ccc3c(c2)OCO3)C[C@@H](OCCCCO)O1	12	.	.	.	.	.	.	.	.
Clc1cccc(/C=N/Nc2ncnc3ccccc23)c1	0	.	4.4*	34	0.7	162*	227*	143*	134*
Cn1cccc1/C=C1\CCC/C(=C\c2cccn2C)C1=O	-274	143*	6*	21	0.8	152*	228*	155*	108
O=C(c1ccco1)n1nc(-c2ccc(Cl)cc2)nc1NCc1ccco1	-5	-7	1.3	-1	1	96	.	.	.
Oc1cccc(C=NCc2ccccc2)c1O	0	2	0.89	-7	1.1	89	.	.	.

Source: PubChem BioAssay
